{
  "source": "ChEMBL document CHEMBL1143139",
  "about": "“Structure-activity studies on splitomicin derivatives as sirtuin inhibitors and computational prediction of binding mode” (J Med Chem, 2008)",
  "note": "Activity calls are given as the source filed them. The rule behind the calls is not given here.",
  "data": [
    {"molecular_target": "T1, NAD-dependent protein deacetylase sirtuin-2 (Homo sapiens, UniProt Q8IXJ6)", "T1 sequence (Q8IXJ6 whole entry)": "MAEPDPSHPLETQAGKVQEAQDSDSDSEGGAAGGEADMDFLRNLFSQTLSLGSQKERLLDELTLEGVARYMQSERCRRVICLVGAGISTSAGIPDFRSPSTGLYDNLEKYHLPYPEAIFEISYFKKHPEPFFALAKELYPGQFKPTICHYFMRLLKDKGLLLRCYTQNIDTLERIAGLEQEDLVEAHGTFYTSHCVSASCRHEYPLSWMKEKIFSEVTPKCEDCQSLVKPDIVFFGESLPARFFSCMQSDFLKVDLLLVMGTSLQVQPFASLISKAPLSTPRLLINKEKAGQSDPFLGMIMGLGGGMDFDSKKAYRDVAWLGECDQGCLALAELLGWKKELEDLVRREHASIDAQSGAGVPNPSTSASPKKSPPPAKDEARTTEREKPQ", "assay": "Inhibition of human recombinant Sirt2 expressed in Escherichia coli BL21 by fluorescent deacetylase assay", "units": {"IC50": "µM"}, "values": [
      {"smiles": "Cc1ccc2c3c(ccc2c1)OC(=O)CC3c1ccc(C)c(F)c1", "note": "(stereo not drawn)", "IC50": 3.4},
      {"smiles": "Cc1ccc2c3c(ccc2c1)OC(=O)CC3c1ccccc1", "note": "(stereo not drawn)", "IC50": 10.6},
      {"smiles": "O=C1CC(c2ccccc2)c2c(ccc3cc(Br)ccc23)O1", "note": "(stereo not drawn)", "IC50": 5.2},
      {"smiles": "O=C1CC(c2cccc(F)c2)c2c(ccc3cc(Br)ccc23)O1", "note": "(stereo not drawn)", "IC50": 3.2},
      {"smiles": "O=C1CC(c2ccccc2)c2c(ccc3cc(Br)ccc23)N1", "note": "(stereo not drawn)", "IC50": 6.4},
      {"smiles": "O=C1CC(c2cccc(Br)c2)c2c(ccc3cc(Br)ccc23)O1", "note": "(stereo not drawn)", "IC50": 10.1},
      {"smiles": "Cc1ccc([C@H]2CC(=O)Oc3ccc4cc(C)ccc4c32)cc1", "IC50": 1},
      {"smiles": "Cc1ccc2c3c(ccc2c1)OC(=O)CC3c1cccc(Br)c1", "note": "(stereo not drawn)", "IC50": 9.8},
      {"smiles": "O=C1CC(c2ccc(F)c(F)c2)c2c(ccc3cc(Br)ccc23)O1", "note": "(stereo not drawn)", "IC50": 19.7},
      {"smiles": "O=C1CC(c2ccccc2)c2c(ccc3cc(I)ccc23)O1", "note": "(stereo not drawn)", "IC50": 19.5},
      {"smiles": "Cc1ccc2c3c(ccc2c1)OC(=O)CC3c1cccc(C(N)=O)c1", "note": "(stereo not drawn)", "IC50": 20},
      {"smiles": "Cc1ccc(C2CC(=O)Oc3ccc4cc(Br)ccc4c32)cc1", "note": "(stereo not drawn)", "IC50": 1.5},
      {"smiles": "Cc1ccc(C2CC(=O)Oc3ccc4cc(Br)ccc4c32)cc1F", "note": "(stereo not drawn)", "IC50": 2},
      {"smiles": "O=C1CC(c2ccc(F)cc2)c2c(ccc3cc(Br)ccc23)O1", "note": "(stereo not drawn)", "IC50": 7.9},
      {"smiles": "Cc1ccc2c3c(ccc2c1)OC(=O)CC3c1cccc(C#N)c1", "note": "(stereo not drawn)", "IC50": 3.1},
      {"smiles": "Cc1ccc(C2CC(=O)Oc3ccc4cc(Br)ccc4c32)cc1Cl", "note": "(stereo not drawn)", "IC50": 2.3},
      {"smiles": "Cc1cccc(C2CC(=O)Oc3ccc4cc(C)ccc4c32)c1", "note": "(stereo not drawn)", "IC50": 4.4},
      {"smiles": "COc1cccc(C2CC(=O)Oc3ccc4cc(Br)ccc4c32)c1", "note": "(stereo not drawn)", "IC50": 2.3},
      {"smiles": "COc1ccc(C2CC(=O)Oc3ccc4cc(Br)ccc4c32)cc1", "note": "(stereo not drawn)", "IC50": 5.4},
      {"smiles": "Cc1ccc(C2CC(=O)Oc3ccc4cc(C)ccc4c32)cc1", "note": "(stereo not drawn)", "IC50": 1.5},
      {"smiles": "Cc1ccc2c3c(ccc2c1)OC(=O)C[C@@H]3c1ccccc1", "IC50": 3.4}
    ]},
    {"molecular_target": "T2, NAD-dependent protein deacetylase sirtuin-2 (Homo sapiens) (UniProt Q8IXJ6)", "T2 sequence (whole entry)": "T1 sequence (Q8IXJ6 whole entry)", "assay": "Inhibition of human recombinant Sirt2 expressed in Escherichia coli BL21 at 40 uM by fluorescent deacetylase assay", "in_short": "(§1)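 Full-length human Sirt2, N-terminal His6 tag, expressed in E. coli BL21 (IPTG 0.1 mM, 2 h). 60 µL reaction with fluorescent acetyl-lysine substrate ZMAL 10.5 µM, NAD+ 500 µM, inhibitor from DMSO stock, 4 h at 37 °C. Deacetylated product developed by tryptic digest; fluorescence at ex 390/em 460 nm. Inhibition calculated versus no-inhibitor control; at least duplicate.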", "units": {"inhibition": "%"}, "values": [
      {"smiles": "O=C1CC(c2ccccc2)c2c(ccc3cc(-c4ccccc4)ccc23)O1", "note": "(stereo not drawn)", "inhibition": 26.2},
      {"smiles": "O=C1CC(c2ccc(-c3ccccc3)cc2)c2c(ccc3ccccc23)N1", "note": "(stereo not drawn)", "inhibition": 4.2},
      {"smiles": "CCc1ccc2c3c(ccc2c1)OC(=O)CC3c1ccccc1", "note": "(stereo not drawn)", "inhibition": 25.6},
      {"smiles": "O=C1CC(Cc2ccccc2)c2c(ccc3cc(Br)ccc23)O1", "note": "(stereo not drawn)", "inhibition": 21.1},
      {"smiles": "O=C1CC(c2ccc(F)cc2)c2c(ccc3ccccc23)N1", "note": "(stereo not drawn)", "inhibition": 16.9},
      {"smiles": "N#Cc1ccc2c3c(ccc2c1)OC(=O)CC3c1ccccc1", "note": "(stereo not drawn)", "inhibition": 25.9},
      {"smiles": "O=C1CC(c2ccccc2)c2c(ccc3ccccc23)O1", "note": "(stereo not drawn)", "inhibition": 49.1},
      {"smiles": "COc1ccc2ccc3c(c2c1)C(c1ccccc1)CC(=O)O3", "note": "(stereo not drawn)", "Activity": "inactive"},
      {"smiles": "NC(=O)c1ccc2c3c(ccc2c1)OC(=O)CC3c1ccccc1", "note": "(stereo not drawn)", "Activity": "inactive"},
      {"smiles": "O=C1CC(c2ccccc2)c2c(cc(Br)c3cc(Br)ccc23)O1", "note": "(stereo not drawn)", "inhibition": 9.6},
      {"smiles": "O=C1CC(c2ccccc2)c2c(ccc3ccccc23)N1", "note": "(stereo not drawn)", "inhibition": 31.5}
    ]},
    {"tested_on": "MCF7", "assay": "Growth inhibition of human MCF7 cells at 500 uM by MTT assay", "type": "functional", "in_short": "(§2)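 MCF-7 cells in RPMI-1640 with 10% FBS, L-glutamine and penicillin/streptomycin at 37 °C, 5% CO2; 5000 cells/well, compound or DMSO vehicle added 24 h after seeding, then 72 h exposure.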", "units": {"Inhibition": "%"}, "values": [
      {"smiles": "Cc1ccc([C@@H]2CC(=O)Oc3ccc4cc(C)ccc4c32)cc1", "Inhibition": 74},
      {"smiles": "O=C1CC(c2ccccc2)c2c(ccc3cc(-c4ccccc4)ccc23)O1", "note": "(stereo not drawn)", "Inhibition": 57},
      {"smiles": "Cc1ccc2c3c(ccc2c1)OC(=O)CC3c1cccc(C(N)=O)c1", "note": "(stereo not drawn)", "Inhibition": 64}
    ]},
    {"tested_on": "MCF7", "assay": "Induction of tubulin hyperacetylation in human MCF7 cells at 100 uM by Western blot", "type": "functional, cell-based", "in_short": "(§3)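 MCF-7 cells seeded at 500000/well, treated 24 h later with compound or DMSO for 8 h at 37 °C. PBS-washed cells lysed in Tris-HCl pH 7.5, EDTA, NaCl, 0.5% NP-40 plus protease inhibitors. Protein quantified by BCA before Western blotting.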", "values": [
      {"smiles": "Cc1ccc([C@H]2CC(=O)Oc3ccc4cc(C)ccc4c32)cc1", "Activity": "Active"},
      {"smiles": "Cc1ccc(C2CC(=O)Oc3ccc4cc(Br)ccc4c32)cc1", "note": "(stereo not drawn)", "Activity": "Active"}
    ]},
    {"molecular_target": "T2, NAD-dependent protein deacetylase sirtuin-2 (Homo sapiens)", "assay": "Inhibition of human recombinant Sirt2 expressed in Escherichia coli BL21 at 20 uM by fluorescent deacetylase assay", "in_short": "as §1", "units": {"inhibition": "%"}, "values": [
      {"smiles": "CC(C)(C)c1ccc(C2CC(=O)Oc3ccc4cc(Br)ccc4c32)cc1", "note": "(stereo not drawn)", "inhibition": 46.8},
      {"smiles": "O=C1CCc2c(ccc3cc(Br)ccc23)O1", "Activity": "inactive"},
      {"smiles": "O=C1CC(c2ccc(Cl)c(Cl)c2)c2c(ccc3cc(Br)ccc23)O1", "note": "(stereo not drawn)", "inhibition": 42.3},
      {"smiles": "COc1cc(C2CC(=O)Oc3ccc4cc(Br)ccc4c32)ccc1C", "note": "(stereo not drawn)", "inhibition": 6.3},
      {"smiles": "Cc1ccc2c3c(ccc2c1)OC(=O)CC3c1ccc(-c2ccccc2)cc1", "note": "(stereo not drawn)", "inhibition": 28.3},
      {"smiles": "Cc1ccc2c3c(ccc2c1)OC(=O)CC3c1ccc(Cl)cc1", "note": "(stereo not drawn)", "inhibition": 26.7},
      {"smiles": "Cc1ccc2c3c(ccc2c1)OC(=O)CC3c1cccc(O)c1", "note": "(stereo not drawn)", "inhibition": 15.4},
      {"smiles": "O=C1CC(c2ccccc2)c2c(ccc3cc(-c4ccc5ccccc5c4)ccc23)O1", "note": "(stereo not drawn)", "inhibition": 15.1},
      {"smiles": "O=C1CC(c2ccccc2)c2c(ccc3cc(O)ccc23)O1", "note": "(stereo not drawn)", "inhibition": 21.8},
      {"smiles": "O=C1CC(c2ccccc2)c2c(ccc3cc(-c4ccc(-c5ccccc5)cc4)ccc23)O1", "note": "(stereo not drawn)", "inhibition": 20.6},
      {"smiles": "COc1cc(C2CC(=O)Oc3ccc4cc(C)ccc4c32)ccc1C", "note": "(stereo not drawn)", "inhibition": 9.2},
      {"smiles": "O=C1CC(c2ccccc2)c2c(ccc3cc(-c4cccc(O)c4)ccc23)O1", "note": "(stereo not drawn)", "inhibition": 37.5},
      {"smiles": "O=C1CC(c2ccccc2)c2c(ccc3cc(-c4cccnc4)ccc23)O1", "note": "(stereo not drawn)", "inhibition": 18.4},
      {"smiles": "O=C1CC(c2ccc(Cl)cc2)c2c(ccc3cc(Br)ccc23)O1", "note": "(stereo not drawn)", "inhibition": 28.5},
      {"smiles": "O=C1CC(c2cccnc2)c2c(ccc3ccccc23)N1", "note": "(stereo not drawn)", "Activity": "inactive"},
      {"smiles": "CC(=O)Nc1cccc(-c2ccc3c4c(ccc3c2)OC(=O)CC4c2ccccc2)c1", "note": "(stereo not drawn)", "inhibition": 22.2},
      {"smiles": "COc1ccccc1C1CC(=O)Oc2ccc3cc(Br)ccc3c21", "note": "(stereo not drawn)", "inhibition": 17.4},
      {"smiles": "CC(=O)c1ccc2c3c(ccc2c1)OC(=O)CC3c1ccccc1", "note": "(stereo not drawn)", "inhibition": 24},
      {"smiles": "CC(=O)Nc1cccc(C2CC(=O)Oc3ccc4cc(C)ccc4c32)c1", "note": "(stereo not drawn)", "inhibition": 17.1}
    ]},
    {"tested_on": "MCF7", "assay": "Antiproliferative activity against human MCF7 cells by MTT assay", "type": "functional", "in_short": "as §2", "units": {"GI50": "µM"}, "values": [
      {"smiles": "Cc1ccc([C@H]2CC(=O)Oc3ccc4cc(C)ccc4c32)cc1", "GI50": 84},
      {"smiles": "Cc1ccc(C2CC(=O)Oc3ccc4cc(Br)ccc4c32)cc1", "note": "(stereo not drawn)", "GI50": 43},
      {"smiles": "Cc1ccc(C2CC(=O)Oc3ccc4cc(C)ccc4c32)cc1", "note": "(stereo not drawn)", "GI50": 99}
    ]},
    {"tested_on": "MCF7", "assay": "Induction of tubulin hyperacetylation in human MCF7 cells at 10 uM by Western blot", "type": "functional, cell-based", "in_short": "as §3", "values": [
      {"smiles": "O=C(CCCCCCC(=O)Nc1ccccc1)NO", "Activity": "Active"},
      {"smiles": "NC(=O)[C@H]1CCCCc2c1[nH]c1ccc(Cl)cc21", "Activity": "Active"}
    ]},
    {"molecular_target": "T2, NAD-dependent protein deacetylase sirtuin-2 (Homo sapiens)", "assay": "Inhibition of human recombinant Sirt2 expressed in Escherichia coli BL21 at 100 uM by fluorescent deacetylase assay", "in_short": "as §1", "units": {"inhibition": "%"}, "values": [
      {"smiles": "Cc1ccc([C@@H]2CC(=O)Oc3ccc4cc(C)ccc4c32)cc1", "inhibition": 35.1},
      {"smiles": "Cc1ccc2c3c(ccc2c1)OC(=O)C[C@H]3c1ccccc1", "inhibition": 41.8}
    ]}
  ]
}
